In PMC3962796 (Environmental science & technology, 2013):
Where two headings read alike, the source gives them in different places.

Legend:
[1] = cited from earlier work; for half-life after inhalation exposure (tissues overall): administered as part of Aroclor mixture, same duration of inhalation exposure, Figure S2
[2] = two-component exponential decay; blood, liver and muscle; intravenous; cited from earlier work
[3] = format: in vivo, male Sprague-Dawley rats; conditions: for half-life: male, Sprague-Dawley, rat, inhaled or intranasal, 1.8 ug
Procedure, shortened: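 Male Sprague-Dawley rats (237.6 ± 1.6 g; n=4/group) were exposed nose-only to test compound vapor. The vapor came from air at 4.0 L/min bubbled through the neat compound at 25.0°C, then diluted to 10.0 L/min. Exposure was 1 h, a 1 h break, then 1 h. Shams breathed filtered air. Rats were killed 0, 4 and 8 h post exposure, shams at 2 and 6 h. Lung, liver and serum were PLE-extracted and analysed by GC-MS SIM. Results were blank/surrogate-corrected and lipid-normalized. Analysis used t-tests (p<0.05) and Gauss-Newton non-linear regression.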

[4] = first order model fit, lipid weight basis

Which “half-life after inhalation exposure (tissues overall)” value [1] does the source give for `Clc1ccc(-c2ccc(Cl)cc2)cc1` [CB15, 4,4′-dichlorobiphenyl] here?
The value was 5 to 8 h.

With `Clc1ccccc1-c1ccccc1` [CB1, monochlorobiphenyl] as the molecule, how does the “level remaining during the inhalation exposure” value ([1]; Aroclor 1242 vapor inhalation) read?
The value was “barely detectable levels”.

For `Clc1ccc(Cl)c(-c2c(Cl)ccc(Cl)c2Cl)c1Cl` [CB136, 2,2′,3,3′,6′6′-hexachlorobiphenyl], which “t½ of initial fast distribution phase” value [2] is on record?
The value was 1.7 to 10.6 h.

What about the “t½ of subsequent slower elimination phase” value [2] of the same molecule?
Its value is 55.2 to 406 h.

Which results are given for `Oc1ccc(-c2cccc(Cl)c2)cc1Cl` [4-OH-CB11, 3,3′-dichlorobiphenyl-4-ol]?
ratio of 4-OH-CB11 to CB11 in liver ([3]; 0 h post exposure): 0.7±0.0; mean liver 4-OH-CB11 level relative to sentinel rats ([3]; 4 h group vs sentinel rats): 15 fold; mean liver 4-OH-CB11 level relative to sham rats ([3]; 4 h group vs sham-exposed, not statistically significant): 4 fold; ratio of 4-OH-CB11 to CB11 in liver ([3]; 4 h post exposure): 0.9±0.2; ratio of 4-OH-CB11 to CB11 in liver ([3]; 8 h post exposure): 1.1±0.1; detection of 4-OH-CB11 in liver ([3]; liver of all PCB-exposed animals): detected; detection of 4-OH-CB11 in lung ([3]; lung samples of exposed rats): not detected; detection of 4-OH-CB11 in serum ([3]; serum samples of exposed rats): not detected

For `Clc1ccc(-c2ccc(Cl)cc2Cl)cc1` [CB28], which “time of peak concentration after exposure” value ([1]; Aroclor 1242 vapor inhalation, suggests redistribution phase) is on record?
The value was 1 h.

Which “half-life after inhalation exposure (tissues overall)” value [1] does the source give for `Clc1ccc(-c2ccccc2Cl)cc1` [CB8, 2,4′-Dichlorobiphenyl] here?
The value was 5 to 8 h.

With `Clc1cc(Cl)c(-c2cc(Cl)c(Cl)cc2Cl)cc1Cl` [CB153] as the molecule, how does the “t½ of initial fast distribution phase” value [2] read?
Its value is 1.7 to 10.6 h.

And the “t½ of subsequent slower elimination phase” value [2]?
Its value is 55.2 to 406 h.

With `Clc1cccc(-c2cccc(Cl)c2)c1` [CB11, 3,3′-dichlorobiphenyl] as the molecule, how does the “C0 (initial concentration) of CB11 in liver” value [3, 4] read?
Its value is 73.6 ng/g l.w.

And the “C0 (initial concentration) of CB11 in serum” value [3, 4]?
The value was 295 ng/g l.w.

What about the “C0 (initial concentration) of CB11 in lung” value ([3]; first order model fit, lipid weight basis, inhalation 106 μg/m^3 for 2 h) of the same molecule?
The value was 932 ng/g l.w.

What about the half-life ([3]; liver) of the same molecule?
The half-life was 2.1 h.

What about the half-life ([3]; lung) of the same molecule?
Its half-life is 1.9 h.

And the half-life ([3]; serum)?
The half-life was 1.8 h.

Which “level remaining during the inhalation exposure” value ([1]; Aroclor 1242 vapor inhalation) does the source give for `Clc1ccccc1-c1ccccc1Cl` [CB4] here?
Its value is “barely detectable levels”.
